Activity data for one compound are collected here from ChEMBL document CHEMBL4354843, “Structure-Based Design of a Potent and Selective Covalent Inhibitor for SRC Kinase That Targets a P-Loop Cysteine” (J Med Chem, 2020).

Molecules are shown by their SMILES.

Assay [1] concerns the target Serine/threonine-protein kinase 16 (Homo sapiens) (UniProt O75716). The assay is described as follows: Binding affinity to wild-type human partial length STK16 (G11 to I305 residues) expressed in bacterial expression system assessed as residual binding level at 1 uM by Kinomescan method relative to control.
For assay [2], the target named is Ribosomal protein S6 kinase alpha-2 (Homo sapiens) (UniProt Q15349). The assay is described as follows: Binding affinity to wild-type human partial length C-terminal RSK3 kinase domain 2 (V403 to K700 residues) expressed in bacterial expression system assessed as residual binding level at 1 uM by Kinomescan method relative to control.
Ribosomal protein S6 kinase alpha-2 (Homo sapiens), sequence (Q15349 whole entry, the tested form may be a part): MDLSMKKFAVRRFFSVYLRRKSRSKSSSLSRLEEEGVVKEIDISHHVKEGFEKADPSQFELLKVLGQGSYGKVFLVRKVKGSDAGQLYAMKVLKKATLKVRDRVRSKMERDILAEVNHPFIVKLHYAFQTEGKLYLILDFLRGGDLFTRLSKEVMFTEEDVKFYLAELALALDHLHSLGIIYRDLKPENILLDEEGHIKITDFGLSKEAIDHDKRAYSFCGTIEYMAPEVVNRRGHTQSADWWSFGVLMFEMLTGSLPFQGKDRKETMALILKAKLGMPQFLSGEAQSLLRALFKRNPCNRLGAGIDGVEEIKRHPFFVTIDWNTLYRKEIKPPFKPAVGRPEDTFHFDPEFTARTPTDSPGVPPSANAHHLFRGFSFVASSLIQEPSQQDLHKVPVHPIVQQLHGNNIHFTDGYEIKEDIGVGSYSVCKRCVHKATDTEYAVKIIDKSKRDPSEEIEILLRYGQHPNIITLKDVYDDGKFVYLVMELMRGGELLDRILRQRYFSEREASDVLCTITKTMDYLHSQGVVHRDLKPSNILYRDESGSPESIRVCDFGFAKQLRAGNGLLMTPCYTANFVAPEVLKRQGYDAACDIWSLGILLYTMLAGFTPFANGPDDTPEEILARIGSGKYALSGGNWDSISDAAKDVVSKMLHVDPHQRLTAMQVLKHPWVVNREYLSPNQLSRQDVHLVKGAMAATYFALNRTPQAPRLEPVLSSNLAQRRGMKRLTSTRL
For assay [3], the target named is Serine/threonine-protein kinase SIK2 (Homo sapiens) (UniProt Q9H0K1). The experiment in a line: Binding affinity to wild-type human full length SIK2 (M1 to N926 residues) expressed in bacterial expression system assessed as residual binding level at 1 uM by Kinomescan method relative to control. A digest of the protocol:
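Active site-directed binding assay (KinomeScan) run across a 468-kinase panel, with the test compound at 1 μM. The read-out is the remaining kinase signal in the presence of compound, expressed as a percentage of the DMSO control. Scores above 35% were taken as weak binding and were not reported.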

The target of assay [4] is Calcium/calmodulin-dependent protein kinase kinase 1 (Homo sapiens) (UniProt Q8N5S9). The experiment in a line: Binding affinity to wild-type human partial length CAMKK1 (R65 to E414 residues) expressed in bacterial expression system assessed as residual binding level at 1 uM by Kinomescan method relative to control.
Calcium/calmodulin-dependent protein kinase kinase 1 (Homo sapiens), sequence (Q8N5S9 whole entry, looked up, the tested form may be a part): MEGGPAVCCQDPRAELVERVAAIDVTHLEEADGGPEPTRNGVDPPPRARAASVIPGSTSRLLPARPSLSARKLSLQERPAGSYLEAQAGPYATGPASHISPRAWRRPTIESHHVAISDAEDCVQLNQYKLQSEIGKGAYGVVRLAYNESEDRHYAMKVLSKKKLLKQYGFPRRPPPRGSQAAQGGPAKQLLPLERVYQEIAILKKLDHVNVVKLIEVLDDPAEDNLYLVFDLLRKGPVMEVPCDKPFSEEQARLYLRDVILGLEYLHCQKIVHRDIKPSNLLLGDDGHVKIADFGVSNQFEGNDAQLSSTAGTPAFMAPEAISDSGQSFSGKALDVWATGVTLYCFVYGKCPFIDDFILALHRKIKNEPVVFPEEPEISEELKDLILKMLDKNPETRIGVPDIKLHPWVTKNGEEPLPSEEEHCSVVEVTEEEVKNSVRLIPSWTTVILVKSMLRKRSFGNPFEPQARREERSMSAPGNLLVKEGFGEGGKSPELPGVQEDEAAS
Assay [5] concerns the target Serine/threonine-protein kinase haspin (Homo sapiens) (UniProt Q8TF76). The experiment in a line: Binding affinity to wild-type human partial length HASPIN (I452 to K798 residues) expressed in mammalian expression system assessed as residual binding level at 1 uM by Kinomescan method relative to control.
The target in assay [6] is Tyrosine-protein kinase Srms (Homo sapiens) (UniProt Q9H3Y6). The assay is described as follows: Binding affinity to wild-type human partial length SRMS (L208 to P488 residues) expressed in mammalian expression system assessed as residual binding level at 1 uM by Kinomescan method relative to control.
For assay [7], the target named is Mast/stem cell growth factor receptor Kit (Homo sapiens) (UniProt P10721). The experiment in a line: Binding affinity to wild-type human partial length KIT (I571 to D952 residues) expressed in bacterial expression system assessed as residual binding level at 1 uM by Kinomescan method relative to control.
Mast/stem cell growth factor receptor Kit (Homo sapiens), sequence (P10721 whole entry, the tested form may be a part): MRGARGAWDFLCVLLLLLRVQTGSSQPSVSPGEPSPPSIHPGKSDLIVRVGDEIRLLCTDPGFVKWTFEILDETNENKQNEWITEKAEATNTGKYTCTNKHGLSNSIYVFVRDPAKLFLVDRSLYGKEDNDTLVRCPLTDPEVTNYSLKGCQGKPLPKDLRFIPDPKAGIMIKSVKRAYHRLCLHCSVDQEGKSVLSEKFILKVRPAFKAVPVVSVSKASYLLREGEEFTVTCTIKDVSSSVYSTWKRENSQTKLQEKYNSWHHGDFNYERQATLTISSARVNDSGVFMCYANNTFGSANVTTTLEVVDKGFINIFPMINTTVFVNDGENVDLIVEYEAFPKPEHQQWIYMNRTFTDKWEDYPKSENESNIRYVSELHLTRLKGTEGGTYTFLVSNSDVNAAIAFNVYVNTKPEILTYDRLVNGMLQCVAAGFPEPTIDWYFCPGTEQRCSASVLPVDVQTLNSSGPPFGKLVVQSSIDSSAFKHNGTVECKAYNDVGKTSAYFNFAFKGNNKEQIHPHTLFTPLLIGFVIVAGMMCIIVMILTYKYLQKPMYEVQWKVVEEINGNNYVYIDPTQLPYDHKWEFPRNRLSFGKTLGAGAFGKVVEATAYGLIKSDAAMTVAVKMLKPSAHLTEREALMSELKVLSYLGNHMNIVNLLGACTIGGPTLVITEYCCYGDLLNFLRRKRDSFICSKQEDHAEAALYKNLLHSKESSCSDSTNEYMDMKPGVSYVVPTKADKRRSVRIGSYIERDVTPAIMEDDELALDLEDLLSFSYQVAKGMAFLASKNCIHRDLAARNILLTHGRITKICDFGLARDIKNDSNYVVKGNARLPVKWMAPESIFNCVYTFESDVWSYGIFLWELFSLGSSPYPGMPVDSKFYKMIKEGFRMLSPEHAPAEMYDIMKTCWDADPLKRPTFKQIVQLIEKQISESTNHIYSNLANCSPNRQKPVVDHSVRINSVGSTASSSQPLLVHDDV
Assay [8] addresses Cyclin-dependent kinase 2 homolog (Plasmodium falciparum (isolate 3D7)) (UniProt P61075). The experiment in a line: Binding affinity to wild-type Plasmodium falciparum full length PK5 (M1 to N288 residues) expressed in mammalian expression system assessed as residual binding level at 1 uM by Kinomescan method relative to control. The essentials: (§1)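 Active-site-directed KinomeScan competition binding panel covering 468 kinases, compound tested at 1 μM. Each readout is the kinase signal remaining with compound, expressed as a percentage of the DMSO control. […]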

Assay [9] addresses Homeodomain-interacting protein kinase 2 (Homo sapiens) (UniProt Q9H2X6). The experiment in a line: Binding affinity to wild-type human partial length HIPK2 (M153 to S564 residues) expressed in mammalian expression system assessed as residual binding level at 1 uM by Kinomescan method relative to control.
For assay [10], the system named is Epidermal growth factor receptor (Homo sapiens), P00533 [G719S]. The experiment in a line: Binding affinity to human partial length EGFR G719S mutant (R669 to V1011 residues) expressed in bacterial expression system assessed as residual binding level at 1 uM by Kinomescan method relative to control. The essentials: (§2)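 KinomeScan active site-directed competition binding panel (468 kinases), compound tested at 1 μM. Result expressed as remaining kinase signal versus DMSO control (percent of control).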

Assay [11] has as its target Dual specificity tyrosine-phosphorylation-regulated kinase 1A (Homo sapiens) (UniProt Q13627). The experiment in a line: Binding affinity to wild-type human partial length DYRK1A (H129 to S509 residues) expressed in mammalian expression system assessed as residual binding level at 1 uM by Kinomescan method relative to control.
Assay [12] has as its target Vascular endothelial growth factor receptor 1 (Homo sapiens) (UniProt P17948). The experiment in a line: Binding affinity to wild-type human partial length FLT1 (R781 to F1239 residues) expressed in bacterial expression system assessed as residual binding level at 1 uM by Kinomescan method relative to control.
The target in assay [13] is Calcium/calmodulin-dependent protein kinase type 1B (Homo sapiens) (UniProt Q6P2M8). The assay is described as follows: Binding affinity to wild-type human partial length CAMK1B (W9 to A311 residues) expressed in mammalian expression system assessed as residual binding level at 1 uM by Kinomescan method relative to control. A digest of the protocol: (§3)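 KinomeScan, an active site-directed competition binding panel of 468 kinases. The test compound was at 1 μM. The readout is remaining kinase binding as a percentage of the DMSO control. Scores above 35% were treated as weak binding and not listed.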

The target of assay [14] is Serine/threonine-protein kinase Nek10 (Homo sapiens) (UniProt Q6ZWH5). The experiment in a line: Binding affinity to wild-type human partial length NEK10 (L488 to R809 residues) expressed in mammalian expression system assessed as residual binding level at 1 uM by Kinomescan method relative to control.
For assay [15], the target named is Ribosomal protein S6 kinase alpha-6 (Homo sapiens) (UniProt Q9UK32). The assay is described as follows: Binding affinity to wild-type human partial length N- terminal RSK4 kinase domain 1 (M1 to E397 residues) expressed in mammalian expression system assessed as residual binding level at 1 uM by Kinomescan method relative to control. The essentials: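 Active-site-directed competition binding panel of 468 kinases (KinomeScan), compound at 1 μM. The read-out is kinase remaining bound, given as a percentage of the DMSO control. […]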
Ribosomal protein S6 kinase alpha-6 (Homo sapiens), sequence (Q9UK32 whole entry, the tested form may be a part): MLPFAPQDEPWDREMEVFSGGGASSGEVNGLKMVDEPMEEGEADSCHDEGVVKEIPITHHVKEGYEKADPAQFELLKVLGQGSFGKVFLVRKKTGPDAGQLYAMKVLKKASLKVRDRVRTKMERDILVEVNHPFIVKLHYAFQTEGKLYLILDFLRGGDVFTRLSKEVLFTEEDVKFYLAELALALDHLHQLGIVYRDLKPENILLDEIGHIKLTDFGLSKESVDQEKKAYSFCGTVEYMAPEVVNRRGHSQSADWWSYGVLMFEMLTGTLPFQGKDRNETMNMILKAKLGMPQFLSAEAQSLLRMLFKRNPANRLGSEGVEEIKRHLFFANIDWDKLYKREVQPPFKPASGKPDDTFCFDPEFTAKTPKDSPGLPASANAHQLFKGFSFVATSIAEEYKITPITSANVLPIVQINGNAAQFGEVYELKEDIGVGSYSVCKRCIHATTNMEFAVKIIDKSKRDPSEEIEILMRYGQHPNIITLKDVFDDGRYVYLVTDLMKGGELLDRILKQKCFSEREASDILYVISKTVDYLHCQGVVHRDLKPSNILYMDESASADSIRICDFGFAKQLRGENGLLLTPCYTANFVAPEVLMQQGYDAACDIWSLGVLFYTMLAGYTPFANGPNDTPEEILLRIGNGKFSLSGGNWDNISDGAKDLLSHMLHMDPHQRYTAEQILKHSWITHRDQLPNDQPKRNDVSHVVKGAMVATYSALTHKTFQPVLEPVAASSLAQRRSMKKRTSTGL

Assay [16] concerns Mast/stem cell growth factor receptor Kit (Homo sapiens), P10721 [D816V]. The experiment in a line: Binding affinity to human partial length KIT D816V mutant (I571 to D952 residues) expressed in bacterial expression system assessed as residual binding level at 1 uM by Kinomescan method relative to control. The essentials:
as §2

Assay [17] deals with Serine/threonine-protein kinase RIO1 (Homo sapiens) (UniProt Q9BRS2). The experiment in a line: Binding affinity to wild-type human full length RIOK1 (M1 to K568 residues) expressed in bacterial expression system assessed as residual binding level at 1 uM by Kinomescan method relative to control. A digest of the protocol:
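Active-site-directed competition binding screen across a 468-kinase panel, run with the test compound at 1 μM. The read-out is the kinase signal remaining relative to a DMSO control, reported as a percentage. […]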

Assay [18] concerns the target Serine/threonine-protein kinase PAK 3 (Homo sapiens) (UniProt O75914). The experiment in a line: Binding affinity to wild-type human full length PAK3 (M1 to R544 residues) expressed in bacterial expression system assessed as residual binding level at 1 uM by Kinomescan method relative to control. A digest of the protocol: as §3
Assay [19] has as its target Megakaryocyte-associated tyrosine-protein kinase (Homo sapiens) (UniProt P42679). The experiment in a line: Binding affinity to wild-type human full length CTK (M43 to P508 residues) expressed in mammalian expression system assessed as residual binding level at 1 uM by Kinomescan method relative to control. A digest of the protocol:
as §1

Assay [20] deals with Mitogen-activated protein kinase kinase kinase 5 (Homo sapiens) (UniProt Q99683). The assay is described as follows: Binding affinity to wild-type human partial length ASK1 (E648 to S964 residues) expressed in bacterial expression system assessed as residual binding level at 1 uM by Kinomescan method relative to control.

Vascular endothelial growth factor receptor 1 (Homo sapiens), sequence (P17948 whole entry, the tested form may be a part): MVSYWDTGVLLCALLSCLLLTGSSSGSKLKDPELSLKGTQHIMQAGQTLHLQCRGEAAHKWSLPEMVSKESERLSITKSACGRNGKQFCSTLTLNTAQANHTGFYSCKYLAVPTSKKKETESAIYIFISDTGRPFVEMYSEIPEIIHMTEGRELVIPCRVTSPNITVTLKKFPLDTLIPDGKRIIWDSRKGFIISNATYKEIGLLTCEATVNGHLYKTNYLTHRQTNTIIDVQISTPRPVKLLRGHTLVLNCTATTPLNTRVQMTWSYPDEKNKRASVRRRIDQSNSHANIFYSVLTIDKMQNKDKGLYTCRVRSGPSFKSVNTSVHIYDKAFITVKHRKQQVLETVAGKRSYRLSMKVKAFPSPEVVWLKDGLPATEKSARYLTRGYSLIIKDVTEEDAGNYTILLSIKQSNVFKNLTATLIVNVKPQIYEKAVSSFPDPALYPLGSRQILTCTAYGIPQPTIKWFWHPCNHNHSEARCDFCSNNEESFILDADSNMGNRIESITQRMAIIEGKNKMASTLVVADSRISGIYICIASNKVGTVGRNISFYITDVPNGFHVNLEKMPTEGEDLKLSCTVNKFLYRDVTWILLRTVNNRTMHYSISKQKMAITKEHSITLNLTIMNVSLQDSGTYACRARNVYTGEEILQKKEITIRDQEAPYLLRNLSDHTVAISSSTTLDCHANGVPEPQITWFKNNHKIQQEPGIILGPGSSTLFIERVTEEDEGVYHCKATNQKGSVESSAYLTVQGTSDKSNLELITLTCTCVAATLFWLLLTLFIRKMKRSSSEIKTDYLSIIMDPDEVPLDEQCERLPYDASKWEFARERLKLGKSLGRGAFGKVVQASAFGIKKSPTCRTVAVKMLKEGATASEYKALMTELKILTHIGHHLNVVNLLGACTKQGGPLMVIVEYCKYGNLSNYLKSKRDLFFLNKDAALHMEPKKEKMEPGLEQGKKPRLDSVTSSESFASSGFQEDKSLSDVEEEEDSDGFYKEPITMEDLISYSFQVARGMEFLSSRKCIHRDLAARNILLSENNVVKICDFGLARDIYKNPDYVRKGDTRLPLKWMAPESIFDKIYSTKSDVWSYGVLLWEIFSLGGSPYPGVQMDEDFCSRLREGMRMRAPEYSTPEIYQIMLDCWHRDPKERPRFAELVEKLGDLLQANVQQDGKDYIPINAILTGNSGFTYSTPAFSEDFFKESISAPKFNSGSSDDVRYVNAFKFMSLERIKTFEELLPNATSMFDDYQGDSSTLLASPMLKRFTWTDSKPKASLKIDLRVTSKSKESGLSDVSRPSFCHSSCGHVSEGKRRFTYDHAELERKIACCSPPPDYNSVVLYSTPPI
Serine/threonine-protein kinase RIO1 (Homo sapiens), sequence (Q9BRS2 whole entry, the tested form may be a part): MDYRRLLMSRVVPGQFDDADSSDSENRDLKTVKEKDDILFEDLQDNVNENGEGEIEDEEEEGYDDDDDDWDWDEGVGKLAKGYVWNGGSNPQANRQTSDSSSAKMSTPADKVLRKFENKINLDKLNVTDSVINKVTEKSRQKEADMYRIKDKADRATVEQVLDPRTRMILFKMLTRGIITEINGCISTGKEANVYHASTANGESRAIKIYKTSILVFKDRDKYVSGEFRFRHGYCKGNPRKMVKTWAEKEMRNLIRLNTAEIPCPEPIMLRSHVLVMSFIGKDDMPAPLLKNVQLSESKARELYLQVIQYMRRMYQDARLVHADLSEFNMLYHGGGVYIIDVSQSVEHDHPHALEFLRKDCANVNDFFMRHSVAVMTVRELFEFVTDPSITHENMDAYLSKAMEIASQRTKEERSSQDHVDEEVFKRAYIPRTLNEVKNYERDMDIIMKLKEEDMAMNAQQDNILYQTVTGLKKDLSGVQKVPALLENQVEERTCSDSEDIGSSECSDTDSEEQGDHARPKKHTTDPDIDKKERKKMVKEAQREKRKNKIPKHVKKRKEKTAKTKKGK
Mast/stem cell growth factor receptor Kit (Homo sapiens), P10721 [D816V], sequence (P10721 whole entry D816V, the tested form may be a part): as the sequence (P10721 whole entry, the tested form may be a part) above, with D816V counted along it

For `C=CC(=O)Nc1ccccc1Nc1nc(Nc2ccc(N3CCN(C)CC3)cc2)ncc1C(=O)Nc1c(C)cccc1Cl`, the Activity in [1] was determined as 100%; in [2] it was 100%; in assay [3], 67%; in assay [4] it was 100%; in assay [5], 100%; in assay [6], 87%. Also, the Activity worked out at 40% in assay [7]; 100% in [8]; 100% in [9]; 95% in [10]; 100% in assay [11]; 100% in [12]. Moreover, the Activity in assay [13] amounted to 98%; in assay [14], 100%; in assay [15], 77%; in assay [16], 100%; in assay [17] it was 100%; in assay [18], 76%. In addition, the Activity in assay [19] and in assay [20] was 100% each time.
